We go through 28 compounds from ChEMBL document CHEMBL1139732, “Identification and optimisation of 5-amino-7-aryldihydro-1,4-diazepines as 5-HT2A ligands” (Bioorg Med Chem Lett, 2006).

The target in series [1] is 5-hydroxytryptamine receptor 2A (Homo sapiens, UniProt P28223). The series can be described thus: Displacement of [3H]ketanserin from human 5HT2A receptor expressed in CHOK1 cells. It counts as cell-based, CHO-K1. In short, it runs like this: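 Membranes from confluent CHO K1 cells expressing human 5-HT2A were incubated with [3H]ketanserin (76 Ci/mmol) for 15 min at 37 °C with shaking at 180 rpm. Buffer was 50 mM Tris pH 7.7, 0.1% ascorbate, pargyline, MgSO4 and 0.5 mM EDTA. Bound and free ligand were separated by GF/B filtration and the filters counted. Mianserin defined non-specific binding. Five-point log titrations were fitted with a four-parameter curve to give IC50 and Ki.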
(In a radioligand displacement assay an active substance lowers the binding of a labelled ligand.)

Series [2] concerns the target Voltage-gated inwardly rectifying potassium channel KCNH2 (Homo sapiens, UniProt Q12809). The series can be described thus: Activity at HERG potassium channel. It counts as functional.
In series [3] the target is T1, 5-hydroxytryptamine receptor 2C (Homo sapiens, UniProt P28335).
T1 sequence (P28335 whole entry): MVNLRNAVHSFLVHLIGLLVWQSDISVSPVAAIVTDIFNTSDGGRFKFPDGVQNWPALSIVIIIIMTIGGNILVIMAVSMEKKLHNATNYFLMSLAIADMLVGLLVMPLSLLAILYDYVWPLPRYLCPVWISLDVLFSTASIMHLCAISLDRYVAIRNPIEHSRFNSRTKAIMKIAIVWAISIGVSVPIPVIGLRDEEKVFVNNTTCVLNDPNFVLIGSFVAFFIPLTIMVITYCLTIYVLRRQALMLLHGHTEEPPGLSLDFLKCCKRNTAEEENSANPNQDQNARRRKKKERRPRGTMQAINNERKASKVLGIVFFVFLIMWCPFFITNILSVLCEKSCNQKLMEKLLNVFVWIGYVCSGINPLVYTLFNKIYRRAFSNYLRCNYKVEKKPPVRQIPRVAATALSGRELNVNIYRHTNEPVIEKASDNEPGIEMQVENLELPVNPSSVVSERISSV
The series can be described thus: Binding affinity to 5HT2C receptor.

Series [4] deals with 5-hydroxytryptamine receptor 2A (Rattus norvegicus, UniProt P14842). The series can be described thus: Binding affinity to rat 5HT2A receptor.

pIC50: −log10 of the molar value.

Voltage-gated inwardly rectifying potassium channel KCNH2, sequence (Q12809 whole entry): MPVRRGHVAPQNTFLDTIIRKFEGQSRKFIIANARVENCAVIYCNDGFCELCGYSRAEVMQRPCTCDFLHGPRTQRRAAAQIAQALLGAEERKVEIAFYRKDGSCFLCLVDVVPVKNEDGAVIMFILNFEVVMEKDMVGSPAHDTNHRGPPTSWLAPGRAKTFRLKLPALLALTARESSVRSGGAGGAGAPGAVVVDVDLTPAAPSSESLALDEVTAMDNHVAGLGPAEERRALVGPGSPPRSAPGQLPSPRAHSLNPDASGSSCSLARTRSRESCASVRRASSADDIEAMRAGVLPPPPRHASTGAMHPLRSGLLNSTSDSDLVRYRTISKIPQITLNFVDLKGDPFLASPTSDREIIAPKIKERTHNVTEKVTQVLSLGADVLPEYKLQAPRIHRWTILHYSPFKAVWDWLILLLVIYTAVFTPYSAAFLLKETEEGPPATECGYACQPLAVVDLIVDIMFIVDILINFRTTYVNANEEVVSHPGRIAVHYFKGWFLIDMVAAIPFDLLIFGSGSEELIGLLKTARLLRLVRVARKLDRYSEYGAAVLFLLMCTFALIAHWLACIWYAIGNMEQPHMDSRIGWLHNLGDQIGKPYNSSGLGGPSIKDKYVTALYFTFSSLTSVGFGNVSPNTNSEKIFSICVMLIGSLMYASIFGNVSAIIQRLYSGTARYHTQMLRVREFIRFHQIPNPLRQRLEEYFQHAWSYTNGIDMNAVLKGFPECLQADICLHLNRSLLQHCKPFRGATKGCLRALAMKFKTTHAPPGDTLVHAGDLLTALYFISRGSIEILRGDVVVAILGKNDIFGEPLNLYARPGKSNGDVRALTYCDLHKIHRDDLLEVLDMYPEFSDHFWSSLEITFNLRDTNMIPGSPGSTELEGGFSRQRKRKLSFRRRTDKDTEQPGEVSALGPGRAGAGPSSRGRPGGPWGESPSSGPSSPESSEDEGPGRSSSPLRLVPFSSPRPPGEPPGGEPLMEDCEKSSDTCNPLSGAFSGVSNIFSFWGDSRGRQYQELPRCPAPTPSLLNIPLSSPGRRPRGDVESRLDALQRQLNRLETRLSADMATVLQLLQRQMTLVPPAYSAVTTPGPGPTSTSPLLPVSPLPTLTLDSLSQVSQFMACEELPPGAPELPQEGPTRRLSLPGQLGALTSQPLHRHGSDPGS
5-hydroxytryptamine receptor 2A (Homo sapiens, UniProt P28223), sequence (P28223 whole entry): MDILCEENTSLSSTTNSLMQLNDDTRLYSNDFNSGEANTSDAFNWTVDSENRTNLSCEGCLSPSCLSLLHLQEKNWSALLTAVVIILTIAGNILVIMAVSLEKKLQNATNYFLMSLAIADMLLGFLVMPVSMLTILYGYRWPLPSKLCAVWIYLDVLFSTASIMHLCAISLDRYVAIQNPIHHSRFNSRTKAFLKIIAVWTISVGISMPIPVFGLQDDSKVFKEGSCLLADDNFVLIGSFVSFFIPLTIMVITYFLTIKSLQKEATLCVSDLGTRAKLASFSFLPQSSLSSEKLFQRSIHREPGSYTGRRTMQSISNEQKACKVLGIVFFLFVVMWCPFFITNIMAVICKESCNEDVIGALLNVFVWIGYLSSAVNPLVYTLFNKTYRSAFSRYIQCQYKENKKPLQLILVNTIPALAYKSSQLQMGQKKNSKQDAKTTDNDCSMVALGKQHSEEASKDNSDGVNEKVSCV
5-hydroxytryptamine receptor 2A (Rattus norvegicus, UniProt P14842), sequence (P14842 whole entry): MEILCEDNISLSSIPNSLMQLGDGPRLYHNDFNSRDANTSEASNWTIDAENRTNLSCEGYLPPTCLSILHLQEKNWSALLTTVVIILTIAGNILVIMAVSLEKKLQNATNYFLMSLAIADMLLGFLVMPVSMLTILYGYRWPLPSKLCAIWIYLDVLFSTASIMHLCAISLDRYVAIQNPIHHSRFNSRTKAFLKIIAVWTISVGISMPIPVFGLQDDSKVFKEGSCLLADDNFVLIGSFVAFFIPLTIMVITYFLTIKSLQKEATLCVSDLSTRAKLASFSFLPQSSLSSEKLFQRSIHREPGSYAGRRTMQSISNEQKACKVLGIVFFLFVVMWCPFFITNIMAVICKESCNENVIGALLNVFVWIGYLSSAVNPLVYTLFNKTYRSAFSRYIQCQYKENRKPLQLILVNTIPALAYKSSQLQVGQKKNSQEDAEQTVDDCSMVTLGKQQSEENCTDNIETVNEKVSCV

As usually defined, the pIC50 is −log10 of the IC50, conventionally taken in molar units. A high value points to a small IC50. `CC(C)(C)NC1=NCCNC(c2ccccc2Cl)=C1` gave a negative logarithm of the IC50 (pIC50) in series [1] of 7.12. In addition, the Activity in series [2] was greater than 1000 nM.
The matching figures for `CC1(NC2=NCCNC(c3ccc(F)cc3)=C2)CCCCC1`: 8.80 and greater than 1000 nM.
The matching figures for `CC(C)(NC1=NCCNC(c2ccc(F)cc2F)=C1)C1CCC1`: 8.85 and greater than 1000 nM.
For the compound `CC(C)(C)NC1=NCCNC(c2ccc(F)cc2)=C1`, the pIC50 was 7.68 in series [1] and 6.20 in series [3]. Also, in series [2], the Activity is given as greater than 1000 nM.
Turning to `CC(C)(C)NC1=NCCNC(c2ccc(C#N)cc2)=C1`, the pIC50 in series [1] was 5.55. Moreover, the Activity in series [2] was greater than 1000 nM.
Regarding `CC(C)(C)NC1=NCCNC(c2cccc(C(F)(F)F)c2)=C1`, the pIC50 in series [1] is 6.29. For the same compound, the Activity in series [2] is greater than 1000 nM.
The matching figures for `CCC1(NC2=NCCNC(c3ccc(F)cc3)=C2)CCCC1`: 9.10 and greater than 1000 nM.
With `CC(C)(C)NC1=NCCNC(c2ccccc2)=C1`, the pIC50 was 7.46 in series [1] and 5.98 in series [3]. The Activity in series [2] is greater than 1000 nM.
On to `CCC(CC)(CC)NC1=NCCNC(c2ccc(F)cc2F)=C1`, for which the negative-log IC50 (pIC50) in series [1] is 8.43; in series [3] it was 7.07. This compound had an Activity in series [2] greater than 1000 nM.
On to `CCC1(NC2=NCCNC(c3ccc(F)cc3F)=C2)CCCC1`, for which the pIC50 in series [1] is 8.96; in series [4], 8.64; in series [3], 7.57. Also, the Activity in series [2] is on record as greater than 1000 nM.
On to `COc1ccc(C2=CC(NC(C)(C)C)=NCCN2)cc1`, for which the pIC50 in series [1] is 6.27. The Activity in series [2] was greater than 1000 nM.
The compound `Cc1ccccc1C1=CC(NC(C)(C)C)=NCCN1` had a pIC50 in series [1] of 6.95. The Activity in series [2] is greater than 1000 nM.
The matching figures for `CC(C)(C)NC1=NCCNC(c2ccccc2F)=C1`: 7.74 and greater than 1000 nM.
With `Cc1ccc(C2=CC(NC(C)(C)C)=NCCN2)cc1`, in series [1], the pIC50 was 7.96. In series [2], this compound had an Activity greater than 1000 nM.
The matching figures for `CC(C)(C)NC1=NCCNC(c2ccc(F)cc2F)=C1`: 7.96 and greater than 1000 nM.
The compound `CCC1(NC2=NCCNC(c3ccccc3F)=C2)CCCC1` showed a pIC50 in series [1] of 8.44. This compound gave an Activity in series [2] greater than 1000 nM.
For `CC(C)(Cc1ccccc1)NC1=NCCNC(c2ccccc2F)=C1`, the pIC50 in series [1] is 8.42. Moreover, the Activity in series [2] is 270 nM.
The compound `CCC(C)(CC)NC1=NCCNC(c2ccccc2F)=C1` had a pIC50 in series [1] of 8.35. In series [2], this compound had an Activity greater than 1000 nM.
Take `CCC(C)(CC)NC1=NCCNC(c2ccc(F)cc2)=C1`: the pIC50 in series [1] is 8.82; in series [3], 7.80. In series [2], this compound showed an Activity greater than 1000 nM.
In series [1], `CCN(CC)C1=NCCNC(c2ccccc2F)=C1` showed a pIC50 of less than 6.00. In series [2], the Activity is listed as greater than 1000 nM.
For `Cc1ccc(C2=CC(N3CCNCC3)=NCCN2)cc1`, the pIC50 in series [1] was less than 6.00. In series [2], the Activity was greater than 1000 nM.
As to `CCC(C)(CC)NC1=NCCNC(c2ccc(C)cc2)=C1`, the pIC50 in series [1] is 7.83; in series [3], 7.12. This compound displayed an Activity in series [2] greater than 1000 nM.
In series [1], `CC(C)(C)CNC1=NCCNC(c2ccccc2F)=C1` showed a pIC50 of 5.82. In series [2], this compound displayed an Activity greater than 1000 nM.
In the case of `Cc1ccc(C2=CC(NC(C)(C)C)=NCCN2)c(F)c1`, in series [1], the pIC50 was 7.85. Also, the Activity in series [2] is recorded as greater than 1000 nM.
The matching figures for `Cc1ccc(C2=CC(NC(C)(C)Cc3ccccc3)=NCCN2)cc1`: 8.62 and 300 nM.
The matching figures for `CCN(CC)C1=NCCNC(c2ccc(C)cc2)=C1`: less than 6.00 and greater than 1000 nM.
The matching figures for `Cc1ccc(C2=CC(NC(C)(C)C)=NCCN2)c(C)c1`: 7.15 and greater than 1000 nM.
For the compound `Cc1ccc(C2=CC(N3CCOCC3)=NCCN2)cc1`, the pIC50 in series [1] is less than 6.00. This compound also gave an Activity in series [2] greater than 1000 nM.
